High-throughput results from PubChem.
HSV replic up: enhancers of HSV replication in host cells, fold increase, host cell viability | maximum fold increase | AID 1956, 2009 | HSV replication augmentation in cells | 220,000 tested, 0.005% active; in the data active = maximum fold increase above about 1.5; inconclusive = no clear call, values can overlap the other calls; tested in PC3 cells
MDM2 E3 inh: MDM2-luciferase reporter signal enhancers, primary screen, MDM2 E3 ligase inhibitor project, cell-based, luminescence, 1536-well. E3 ubiquitin-protein ligase Mdm2 (Homo sapiens), Q00987. cell-based MDM2 ubiquitination luciferase reporter, 2 h; 0 = plate control, 100 = twice control, blank-subtracted. signal enhancement, % at 5 µM. 210,000 tested, 0.11% active. AID 1230, 2008;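 active = signal enhancement of 30% or more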;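 also: luminescence tracks abundance of the self-degrading MDM2-luciferase fusion protein; higher signal means inhibition of MDM2 E3 ligase activity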
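Material: stable MDM2–luciferase fusion reporter cells / Quantity: 2000 cells/well / Dosing: single 5 µM compound dose, 0.2% final DMSO / Buffer or medium: DMEM / Schedule: 4 h cell settling then 2 h compound exposure, 37 °C / Detection: luminescence with SteadyLite reagent, 15 min at room temperature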
HSF-1 act: HSF-1 activators, primary screen, NIH3T3-HGL cells, MG132 stress, luminescence, single point; 300,000 tested, 1.7% active; NIH3T3-HGL HSF-1 luciferase reporter, 8 h; 100% = twice DMSO control signal; activation, % at 9 µM;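 active = mean replicate activation of at least 50% with a set share of replicates each reaching 50%; inconclusive = only one of those two conditions met; inactive = mean below 50% and too few replicates reaching it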;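 also: 0% = median of the neutral control wells and 100% = twice that signal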
Rad51 HR inh: human RAD51 strand exchange inhibitors, primary screen, biochemical, fluorescence; DNA repair protein RAD51 homolog 1 (Homo sapiens), Q06609; hRad51 DNA strand exchange, fluorescence dequenching; inhibition, % at 10 µM; 200,000 tested, 0.085% active;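 active = inhibition above 40% at the single screening dose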;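 also: 0% = DMSO control wells and 100% = blanks with heterologous ssDNA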
Target sequence (Q06609 whole entry, looked up): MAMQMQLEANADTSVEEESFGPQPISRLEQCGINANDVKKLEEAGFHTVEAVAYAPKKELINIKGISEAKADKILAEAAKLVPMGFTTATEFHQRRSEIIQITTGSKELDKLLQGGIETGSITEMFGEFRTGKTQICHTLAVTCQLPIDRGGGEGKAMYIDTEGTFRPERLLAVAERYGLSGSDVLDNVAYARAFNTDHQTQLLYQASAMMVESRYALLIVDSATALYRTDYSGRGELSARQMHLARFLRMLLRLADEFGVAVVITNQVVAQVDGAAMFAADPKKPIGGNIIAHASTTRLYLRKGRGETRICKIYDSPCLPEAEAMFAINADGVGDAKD
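material = hRad51 filaments on single-stranded DNA | reagent = Donor/quencher-labelled 47-bp dsDNA substrate | compound = 10 µM final, single point | schedule = strand-exchange reaction 15 min at room temperature | measured by = fluorescein emission 520 nm, excitation 485 nm | read-out basis = % inhibition versus plate control and blank means | benchmarks = plate controls and plate blanks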
Hsp70 activator: Hsp70 transcriptional activators, primary screen, cell-based, HeLa, Hsp70 promoter luciferase, luminescence, 10 µM. HeLa Hsp70 promoter luciferase reporter; scaled: vehicle 0, proteasome-inhibitor control 100%. activation, % at 10 µM. 200,000 tested, 0.04% active. AID 1203, 2008;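 active = activation above the mean across all tested compounds plus 3 SD, cutoff set per campaign, cut at about 5.5% in these data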;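 also: 100% = MG132 at 30 µM as the positive control and 0% = DMSO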
HSF1 inhib: HSF1 inhibitors in luciferase reporter cells, primary screen, cell-based, NIH3T3, luminescence. activity change, negative = inhibition, % at 7.5 µM (by protocol). 300,000 tested, 0.77% active. NIH3T3-HGL HSE-luciferase, MG132-induced, luminescence 8 h; active compounds read low;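 active = more than half of replicate wells show activity change below -50%, luminescence cut by over half; inconclusive = some wells, but at most half, below -50%; inactive = no replicate well below -50%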;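 also: luciferase reports HSF-1 transcriptional activity via heat shock element; 0% = median of DMSO wells and -100% = zero luminescence signal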
Starred values were filed as active, the others as inactive; i = inactive; ? = inconclusive; / = not tested or not shown. The list is not random: actives were taken first. Their share in the collection is about 2.6%.

SMILES	HSV replic up	MDM2 E3 inh	HSF-1 act	Rad51 HR inh	Hsp70 activator	HSF1 inhib
NS(=O)(=O)c1ccc2nc(NC(=O)Nc3ccc(F)cc3)sc2c1	/	/	0	/	/	13
S=c1[nH]nc(-c2ccccc2)n1/N=C/c1ccc(-c2ccccc2Cl)o1	i	-3	151*	/	0	86
Oc1ccc(Cl)cc1/C=C/c1ccc2cccc(O)c2n1	i	-18	58*	-23	0	29
C=CCn1c(-c2ccccc2OC)n[nH]c1=S	i	-8	-7	-4	0	-5
CCC1=C[C@H]2CN(C1)Cc1c([nH]c3ccccc13)[C@@](C(=O)OC)(c1cc3c(cc1OC)N(C)[C@H]1[C@@](O)(C(=O)OC)[C@H](OC(C)=O)[C@]4(CC)C=CCN5CC[C@]31[C@@H]54)C2	i	/	/	6	/	/
C[C@]12CC[C@@H]3c4ccc(O)cc4CC[C@H]3[C@@H]1CC[C@@H]2O	i	/	-51	-7	0	-37
O=C(Nc1ccc(S(=O)(=O)N2CCCCCC2)cc1)c1[nH]ncc1[N+](=O)[O-]	/	/	107*	/	/	89
Cc1cccc(NC(=O)/C(C#N)=C/c2ccccc2O)n1	/	/	77*	/	/	28
C=CCn1c(NCc2ccco2)nc2ccccc21	/	/	38	/	/	11
C/C(=N/NC(=O)c1ccc2c(c1)OCO2)c1cccc([N+](=O)[O-])c1	/	/	12	/	/	8
Cc1ccsc1C(=O)Nc1ccc2c(c1)OCCO2	i	-72	51*	3	0	12
CCSc1nnc([C@H](Cc2c[nH]c3ccccc23)NC(=O)OC(C)(C)C)o1	i	-5	59*	1	0	19
O=C(O)c1c(-c2ccccc2)oc2ccc(O)cc12	/	/	30	/	/	-1
C#CC(=O)N(c1cc(OC)ccc1OC)C(C(=O)NC1CCCC1)c1cccs1 (stereo not drawn)	i	-17	-91	-5	0	-90*
COc1c(OC(C)=O)ccc(/C=C/c2ccc3cccc(OCc4ccccc4)c3n2)c1[N+](=O)[O-]	i	-3	61*	6	0	45
Cc1nn(C)c(C)c1S(=O)(=O)N1CCCC(C(=O)NCC2COc3ccccc3O2)C1 (stereo not drawn)	i	-5	/	-6	0	/
COc1ccc(NC(=O)C(=O)NCC2CCCN2S(=O)(=O)c2ccc(C)cc2)cc1 (stereo not drawn)	/	/	-39	/	/	-31
CCc1nnc(N/N=C/c2ccccc2Cl)n1N	i	-16	72*	-7	0	61
CCC1Oc2ccccc2N(CC(=O)NCc2cccs2)C1=O (stereo not drawn)	i	-19	11	/	0	-1
C=CCOc1ccccc1CN(C(=O)CCl)c1ccc2c(c1)OCO2	/	/	-93	/	/	-93*
O=C(Nc1nc2ccccc2s1)Nc1ccc(F)cc1F	/	/	50*	/	/	36
CC1C=Cc2ccccc2N1C(=O)c1ccccc1 (stereo not drawn)	i	-7	-70	/	0	-63*
CCOC(=O)C1=C(CN2CCN(C(=O)c3ccco3)CC2)NC(=O)NC1c1ccc(OC)cc1 (stereo not drawn)	/	/	-91	/	/	-88*
CCOC(=O)c1nn(-c2ccccc2)c(C#N)c1NC(=O)c1nn(CC)cc1Br	i	-12	-14	4	0	3
COC(=O)c1c(NC(=O)c2ccc(C)o2)sc2c1CCCCC2	i	0	60*	-10	0	29
SMILES	HSV replic up	MDM2 E3 inh	HSF-1 act	Rad51 HR inh	Hsp70 activator	HSF1 inhib
CCn1nc(C)c(CN2CCC(C(=O)Nc3cccc(-c4cccc(Cl)c4)c3)CC2)c1C	/	/	7	/	/	-2
COc1ccc(-c2nc3ccccc3c(=O)o2)cc1OC	i	-13	6	0	0	-5
O=C(O)c1cccc(S(=O)(=O)Nc2cccc3ccccc23)c1	/	/	-12	/	/	-8
CCOC(=O)C(CN1CCCC1)c1ccccc1 (stereo not drawn)	/	/	-10	/	/	-8
O=C(NC(=S)Nc1cccnc1)c1cc2ccccc2o1	/	0	59*	/	0	12
CCC(=O)Nc1ccccc1C(=O)OCC(=O)c1ccc2ccccc2c1	i	-8	29	6	0	5
O=C1c2ccccc2C(=O)C1c1ccc(O)cc1	i	-18	72*	4	0	39
Cn1c(N2CCN(C(c3ccccc3)c3ccccc3)CC2)nc2c1c(=O)[nH]c(=O)n2C	/	/	1	/	/	-4
CCN(CC)CCOC(=O)c1ccc(NC(=O)/C=C/c2cccs2)cc1	i	-9	-19	-1	0	-18
COc1ccc(-c2nc(-c3cccs3)c(-c3cccs3)[nH]2)cc1OC	i	-3	12	-4	1	13
O=C(COC(=O)c1cncc(Br)c1)NCc1ccccc1	i	-7	53*	/	0	14
CCN1CCN(C(=O)C(N)Cc2ccccc2)CC1 (stereo not drawn)	i	-8	0	10	0	3
COc1cccc(NC(=S)N2CCCC2)c1	i	-11	57*	-1	0	28
Fc1ccccc1CSc1nnc(-c2cccs2)o1	i	/	67*	3	0	42
CNC(=O)c1ccc(=O)n(Cc2cccc(C(F)(F)F)c2)c1	i	-19	-4	-1	0	-3
Cc1ccc(/C=C2\Oc3cc(OC(=O)N4CCOCC4)ccc3C2=O)cc1	i	-9	92*	2	0	32
O=C(CNC(=O)c1ccc2c(c1)OCO2)N/N=C/c1cccc([N+](=O)[O-])c1	i	-12	5	5	0	7
CS(=O)(=O)c1ccc(C(=O)Nc2ccc(N3CCOCC3)cc2)c(Cl)c1	i	5	12	2	0	-2
C/C(=N/NS(=O)(=O)c1ccc(Cl)cc1)c1ccc2c(c1)OCO2	/	/	3	/	/	-4
COc1ccc(C(C(=O)NC2CCCCC2)N(C(=O)CCl)c2cccc(Cl)c2)cc1 (stereo not drawn)	i	-10	-90	0	0	-90*
O=C(NCc1ccccn1)Nc1cccc(Cl)c1	i	-23	56*	-6	1	29
CCN1CCSc2ccc(C(=O)NCc3cc(Br)ccc3OC)cc21	/	/	-24	/	/	0
O=C(Nc1nc2ccccc2n1Cc1ccc(Cl)cc1)c1ccco1	i	-4	29	7	0	9
O=C(Nc1ccc(Cl)cc1)c1ccc(-n2cccn2)c([N+](=O)[O-])c1	i	38*	24	-7	0	10
COc1cc(OC)cc(C(=O)N(CCCN2C(=O)c3cccc4cccc(c34)C2=O)c2cccc(OC)c2)c1	i	-8	59*	-1	0	37
NC(=O)c1nsc(C(=O)N(c2ccccc2)C(C(=O)NCC2CCCO2)c2cccs2)c1N (stereo not drawn)	i	-2	73*	9	0	41
O=C1CCCCc2sc(Br)c([N+](=O)[O-])c2N1	i	-21	132*	/	/	77
